Ends that are not written are not given here.

The test system of the test is mice with DSS-induced acute colitis. Briefly: Treatment of DSS-induced acute colitis in mice. Format: in vivo, C57BL/6 J mice. Particulars: oral, daily, 7 days; Ac2-26 95.2 μg/kg; ATTN 35 mg/kg. An outline of the steps:
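Acute colitis induced in C57BL/6 J mice by 3% (w/v) DSS in drinking water for 7 days. Colitis mice were randomized into 4 groups and dosed daily by oral gavage with one of: saline, free peptide, peptide-free carrier nanoparticles (35 mg/kg), or peptide-loaded nanoparticles (35 mg/kg). Peptide dose was 95.2 μg/kg in every peptide-containing formulation.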

For the substance “Ac2-26: pro-resolving peptide Ac2-26, synthesized by ChinaPeptides Co., Ltd. (Ac-AMVSEFLKQAWFIENEEQEYVQTVK; UniProt P04083 2-26, looked up, fragment)”, the “depletion of goblet cells (PAS staining)” value was “no beneficial effects”.
